According to ChEMBL document CHEMBL3856227, “Identification of the first small-molecule inhibitor of the REV7 DNA repair protein interaction” (Bioorg Med Chem, 2016):
Each block holds one molecule with its values, some of them ahead of it. Activity calls are given as the source filed them. The calls are words filed in the database; no cut-off is given here.

How the values were obtained:
Homo sapiens [1] = species: Homo sapiens; experiment: Destabilization of biotin-Avi-tagged REV3L (1846 to 1898 residues)/His-tagged REV7 R124A mutant complex (unknown origin) expressed in Escherichia coli BL21(DE3) incubated for 4 hrs by SYPRO orange dye based RT-PCR analysis
Outline: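 His-REV7(R124A)/REV3L complex at 5 µM in 25 mM HEPES, 100 mM NaCl, pH 7.3 with SYPRO orange 1:2000. Compound at 500 µM final (10 mM DMSO stock) or DMSO, duplicate, 4 h at room temperature. Ramp 25 to 95 °C at 1 °C/min, ex 492/em 610 nm. Tm taken as inflection point of Boltzmann sigmoid fit.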

Homo sapiens [2] = species: Homo sapiens; experiment: Inhibition of C-terminal biotin-tagged REV3L (1875 to 1895 residues) binding to REV3L (1846 to 1898 residues)/His-tagged REV7 R124A mutant complex (unknown origin) expressed in Escherichia coli BL21(DE3) […] by alphascreen assay
Homo sapiens [3] = species: Homo sapiens; experiment: Binding affinity to biotin-Avi-tagged REV3L (1846 to 1898 residues)/His-tagged REV7 R124A mutant complex (unknown origin) expressed in Escherichia coli BL21(DE3) at 50 uM incubated for 20 hrs by pulldown assay
Outline: (§1)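 Complex at 1 µM (biotin-AviTag-REV3L(1846–1898) co-expressed with His-REV7(R124A), Ni-purified) with 0.5% DMSO, compound (50 µM) or REV3L(1875–1895) peptide (5 µM) in 50 mM HEPES pH 7.4, 150 mM NaCl, 0.1% Tween 20. Shaken at 1500 rpm, 4 °C, 20 h. Streptavidin agarose then added for 4 h. Beads washed, heat-eluted, run on SDS gel, stained. Duplicates.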

Homo sapiens [4] = species: Homo sapiens; experiment: Inhibition of C-terminal TAMRA-labeled REV3L (1875 to 1895 residues) binding to 5'-MBP-His8/3'-FLAG-tagged REV7 R124A mutant (unknown origin) expressed in Escherichia coli BL21(DE3) at 3 to 300 uM after 4 hrs by fluorescence polarization assay
Outline: (§2)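 Compounds serially diluted from 10 mM DMSO stock. 4 h incubation, triplicate. Read at ex 555/em 632 nm, reported in mP. Controls: DMSO, and unlabeled REV3L peptides. Compound autofluorescence checked.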

Homo sapiens [5] = species: Homo sapiens; experiment: Binding affinity to biotin-Avi-tagged REV3L (1846 to 1898 residues)/His-tagged REV7 R124A mutant complex (unknown origin) expressed in Escherichia coli BL21(DE3) at 5 uM incubated for 20 hrs by pulldown assay; outline: as §1
[6] = Inhibition of C-terminal TAMRA-labeled REV3L (1875 to 1895 residues) binding to 5'-MBP-His8/3'-FLAG-tagged REV7 R124A mutant (unknown origin) expressed in Escherichia coli BL21(DE3) after 4 hrs by fluorescence polarization assay; design: species or system Homo sapiens; outline: as §2
[7] = system: Mitotic spindle assembly checkpoint protein MAD2B (Homo sapiens), Q9UI95 [R124A]; experiment: Binding affinity to 5'-MBP-His8/3'-FLAG-tagged REV7 R124A mutant (unknown origin) expressed in Escherichia coli BL21(DE3) at 200 uM by 1H waterLOGSY NMR method
Mitotic spindle assembly checkpoint protein MAD2B (Homo sapiens), Q9UI95 [R124A], sequence (Q9UI95 whole entry R124A): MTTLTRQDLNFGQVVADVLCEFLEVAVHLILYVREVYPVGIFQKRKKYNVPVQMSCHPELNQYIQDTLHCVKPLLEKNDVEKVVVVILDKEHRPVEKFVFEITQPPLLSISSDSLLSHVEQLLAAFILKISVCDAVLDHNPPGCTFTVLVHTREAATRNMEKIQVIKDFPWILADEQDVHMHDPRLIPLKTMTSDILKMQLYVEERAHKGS

HeLa [8] = experiment: Potentiation of cisplatin-induced anticlonogenic activity in human HeLa cells at 75 uM after 24 hrs by crystal violet staining based assay; assay type: functional, cell-based
Outline: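 HeLa cells at 450/well in 6-well plates, attached overnight. Cisplatin added at indicated concentrations; 24 h later, compound at 75 µM final or DMSO added for another 24 h. Medium then replaced and culture continued 6 days. Fixed in 3.7% formaldehyde, stained with 0.5% crystal violet, colonies over ~40 cells counted. Triplicate. Survival normalized to cisplatin-vehicle (0.9% NaCl) wells.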

HeLa [9] = experiment: Cytotoxicity in human HeLa cells assessed as decrease in cell viability at 75 uM after 3 days by alamar blue assay; assay type: functional, cell-based
Outline: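 HeLa cells at 1000/well, attached overnight, then given compound or DMSO in fresh medium, triplicate, for 3 days. alamarBlue added for 3 h, fluorescence read at ex 510/em 590 nm. Viability normalized to DMSO-treated cells.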

COS-7 = experiment: Inhibition of REV7/REV3L protein interaction in African green monkey COS7 cells expressing ICL assessed as inhibition of ICL repair activity at 75 uM after 13 hrs by luciferase reporter gene assay; assay type: cell-based; details: Chlorocebus aethiops
Outline: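 COS7 cells at 80,000/well. Medium replaced after 5 h, then transfected with pGL-ICL (10 ng) or pGL4.50 (2.5 ng) plus pRL-TK, FuGENE 6. Cells trypsinized 5 h later and replated in quadruplicate with compound or DMSO. Dual firefly/Renilla luciferase read after 13 h. ICL plasmid signal normalized to non-ICL plasmid. Two-tailed unpaired t-test.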

- Activity (Homo sapiens [1]): Active
- inhibition (Homo sapiens [2]): Active
- Activity (Homo sapiens [3]): Active
SMILES: CC(=O)N1CCC(Cn2cnc3scc(-c4ccco4)c3c2=O)CC1

- inhibition (Homo sapiens [4]): Active
SMILES: CC(=O)N1CCC(Cn2cnc3scc(-c4ccc(C(=O)N5CCOCC5)o4)c3c2=O)CC1

- Activity (Homo sapiens [5]): Active
SMILES: CC[C@H](C)[C@H](NC(=O)[C@H](CCC(=O)O)NC(=O)[C@H](CCC(=O)O)NC(=O)[C@H](CCCNC(=N)N)NC(=O)[C@H](CO)NC(=O)[C@@H]1CCCN1C(=O)[C@@H]1CCCN1C(=O)[C@H](CO)NC(=O)[C@H](CCSC)NC(=O)[C@H](CC(C)C)NC(=O)[C@@H]1CCCN1C(=O)[C@H](CCCCN)NC(=O)[C@H](CC(C)C)NC(=O)[C@@H](NC(=O)[C@H](CC(N)=O)NC(=O)[C@H](C)N)[C@@H](C)CC)C(=O)N[C@@H](CCSC)C(=O)N[C@@H](C)C(=O)N[C@H](C(=O)N[C@@H](CC(C)C)C(=O)N[C@@H](CC(C)C)C(=O)O)[C@@H](C)O

- IC50 [6]: 78 µM
- Activity [7]: Active
SMILES: CC(=O)N1CCC(Cn2cnc3scc(-c4ccc(C)o4)c3c2=O)CC1
- Activity (HeLa [8]): Active
- Activity (HeLa [9]): Active
- inhibition (COS-7): Active
